Test results reported in ChEMBL document CHEMBL2406927, “Inhibitory effect of resveratrol dimerized derivatives on nitric oxide production in lipopolysaccharide-induced RAW 264.7 cells” (Bioorg Med Chem Lett, 2013).
pIC50: −log10 of the molar value. Calls of active or inactive are those of the source. The rule behind the calls is not given here.

How the values were obtained:
RAW264.7 [1] = assay: Antiinflammatory activity in mouse RAW264.7 cells assessed as LPS-induced NO production at 10 uM treated 2 hrs before LPS challenge measured after 24 hrs
RAW264.7 [2] = assay: Antiinflammatory activity in mouse RAW264.7 cells assessed as inhibition of LPS-induced NO production treated 2 hrs before LPS challenge measured after 24 hrs; format: functional, cell-based; settings: for pIC50: Mus musculus, RAW264.7, read-out: IC50; for IC50: raw264.7
Outline: (§1)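 Cells were pretreated with compound for 2 h before LPS (1 μg/mL), then incubated 24 h. NO production was determined by nitrite/nitrate assay and expressed as a percentage of LPS-stimulated cells (means, SEM). IC50 is the concentration giving 50% inhibition of NO production. Data come from at least three independent experiments, each run in duplicate.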

RAW264.7 [3] = assay: Antiinflammatory activity in mouse RAW264.7 cells assessed as inhibition of LPS-induced iNOS expression at 10 uM after 24 hrs by Western blot analysis; format: functional, cell-based
Outline: (§2)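 Western blot quantitation of iNOS protein, with β-actin as loading control. RAW 264.7 cells were given a 2 h compound pretreatment (5–20 μM), then 1 μg/mL LPS for 24 h. Data come from at least three independent experiments, each performed in duplicate.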

RAW264.7 [4] = assay: Antiinflammatory activity in mouse RAW264.7 cells assessed as inhibition of LPS-induced NO production at 10 uM treated 2 hrs before LPS challenge measured after 24 hrs; format: functional
Outline: as §1

RAW264.7 [5] = assay: Antiinflammatory activity in mouse RAW264.7 cells assessed as inhibition of IL-1beta release at 10 uM after 24 hrs by ELISA; format: functional, cell-based
Outline: (§3)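 RAW 264.7 cells were preincubated 2 h with compound (5–20 μM), then stimulated with LPS (1 μg/mL) for 24 h. IL-1β release was measured by ELISA and compared with LPS-stimulated and unstimulated cells. Data come from at least three independent experiments, each run in duplicate.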

RAW264.7 [6] = assay: Antiinflammatory activity in mouse RAW264.7 cells assessed as inhibition of LPS-induced iNOS expression at 20 uM after 24 hrs by Western blot analysis; format: functional, cell-based
Outline: as §2

RAW264.7 [7] = assay: Antiinflammatory activity in mouse RAW264.7 cells assessed as inhibition of LPS-induced iNOS protein expression incubated for 2 hrs prior to LPS challenge measured after 24 hrs by Western blot analysis; format: functional, cell-based
Outline: as §2

RAW264.7 [8] = assay: Antiinflammatory activity in mouse RAW264.7 cells assessed as inhibition of LPS-induced NO production at 20 uM treated 2 hrs before LPS challenge measured after 24 hrs; format: functional, cell-based
Outline: as §1

[9] = biological target: MAP kinase p38 (Mus musculus) (UniProt P47811+O08911+Q9WUI1+Q9Z1B7); assay: Inhibition of LPS-induced p38 MAPK phosphorylation in mouse RAW264.7 cells after 45 mins by Western blot analysis; format: cell-based
Outline: (§4)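 Phosphorylation of p38, JNK1/2 and ERK1/2 was detected by Western blot 45 min after LPS stimulation of RAW 264.7 cells. Each phospho-band was quantified against its total kinase as loading control. Data come from at least three independent experiments, each run in duplicate.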

RAW264.7 [10] = assay: Antiinflammatory activity in mouse RAW264.7 cells assessed as inhibition of LPS-induced IL-1beta release incubated for 2 hrs prior to LPS challenge measured after 24 hrs by ELISA; format: functional, cell-based
Outline: as §3

JNK1/JNK2 (Mus musculus) = JNK1/JNK2 (Mus musculus) (UniProt Q91Y86+Q9WTU6); assay: Inhibition of LPS-induced JNK1/2 phosphorylation in mouse RAW264.7 cells after 45 mins by Western blot analysis; format: cell-based
Chain of JNK1/JNK2 (Mus musculus) (Q91Y86 whole entry, looked up): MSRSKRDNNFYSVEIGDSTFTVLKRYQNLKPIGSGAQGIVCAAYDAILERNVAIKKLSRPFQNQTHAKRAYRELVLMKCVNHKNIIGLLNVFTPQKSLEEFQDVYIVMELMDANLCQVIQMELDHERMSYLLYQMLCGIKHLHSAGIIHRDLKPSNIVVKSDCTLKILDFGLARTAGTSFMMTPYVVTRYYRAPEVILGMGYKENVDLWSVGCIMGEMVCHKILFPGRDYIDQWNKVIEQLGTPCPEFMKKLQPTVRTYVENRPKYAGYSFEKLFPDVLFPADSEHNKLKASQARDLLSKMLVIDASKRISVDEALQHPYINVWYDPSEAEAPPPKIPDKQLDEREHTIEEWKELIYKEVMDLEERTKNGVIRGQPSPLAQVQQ
Chain of JNK1/JNK2 (Mus musculus) (Q9WTU6 whole entry, looked up): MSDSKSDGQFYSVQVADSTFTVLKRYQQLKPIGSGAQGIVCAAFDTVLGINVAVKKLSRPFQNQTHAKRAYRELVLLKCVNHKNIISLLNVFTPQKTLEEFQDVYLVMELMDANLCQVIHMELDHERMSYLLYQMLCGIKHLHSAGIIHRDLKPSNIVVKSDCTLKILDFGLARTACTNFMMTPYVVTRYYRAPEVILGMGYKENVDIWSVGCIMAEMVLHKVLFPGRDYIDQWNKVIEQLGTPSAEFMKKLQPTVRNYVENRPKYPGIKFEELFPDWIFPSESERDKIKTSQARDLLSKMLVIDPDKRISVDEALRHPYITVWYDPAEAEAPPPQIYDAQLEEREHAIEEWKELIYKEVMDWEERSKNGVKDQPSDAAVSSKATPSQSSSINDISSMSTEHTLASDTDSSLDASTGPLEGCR
Outline: as §4

RAW264.7 [11] = assay: Cytotoxicity against mouse RAW264.7 cells up to 20 uM; format: cell-based
RAW264.7 [12] = assay: Antiinflammatory activity in mouse RAW264.7 cells assessed as inhibition of IL-1beta release at 20 uM after 24 hrs by ELISA; format: functional, cell-based
Outline: as §3

Structure (SMILES) | NO production % at 10 µM (RAW264.7 [1]) | pIC50 (RAW264.7 [2]) | other results
COc1cc(OC)cc([C@@H]2C(SCc3ccccc3)c3cc(OC)cc(OC)c3[C@H]2c2ccccc2)c1 (stereo not given in full) | 75.9% | < 3.70 | –
COc1ccc([C@@H]2c3c(OC)cc(OC)cc3C(SCc3ccc(C)cc3)[C@H]2c2cc(OC)cc(OC)c2)cc1 (stereo not given in full) | 86.3% | < 3.70 | –
COc1cc(OC)cc([C@@H]2C(=O)c3cc(OC)cc(OC)c3[C@H]2c2ccc(F)cc2)c1 | 57.4% | 4.35 | –
O=C1c2cc(O)cc(O)c2[C@@H](c2ccc(O)cc2)[C@@H]1c1cc(O)cc(O)c1 [ISOPAUCIFLORAL F] | 97.1% | < 3.70 | –
COc1ccc(CSC2c3cc(OC)cc(OC)c3[C@@H](c3ccc(OC)cc3)[C@@H]2c2cc(OC)cc(OC)c2)cc1 (stereo not given in full) | 70.5% | 4.90 | –
COc1ccc([C@@H]2c3c(OC)cc(OC)cc3C(C(O)c3ccc(Cl)cc3)[C@H]2c2cc(OC)cc(OC)c2)cc1 (stereo not given in full) | 77.5% | < 3.70 | –
COc1ccc(/C=C2/c3cc(OC)cc(OC)c3[C@@H](c3ccccc3)[C@@H]2c2cc(OC)cc(OC)c2)cc1 | 84.3% | < 3.70 | –
COc1ccc(C(O)C2c3cc(OC)cc(OC)c3[C@@H](c3ccccc3)[C@@H]2c2cc(OC)cc(OC)c2)cc1 (stereo not given in full) | 67.8% | 4.78 | –
COc1ccc([C@@H]2c3c(OC)cc(OC)cc3C(SCc3ccc(Cl)cc3)[C@H]2c2cc(OC)cc(OC)c2)cc1 (stereo not given in full) | 79.8% | < 3.70 | –
COc1ccc(CSC2c3cc(OC)cc(OC)c3[C@@H](c3ccccc3)[C@@H]2c2cc(OC)cc(OC)c2)cc1 (stereo not given in full) | 72.4% | < 3.70 | –
C[S+]([O-])c1ccc(-c2nc(-c3ccc(F)cc3)c(-c3ccncc3)[nH]2)cc1 (stereo not given) | – | – | inhibition (RAW264.7 [3]): Active; inhibition (RAW264.7 [4]): Active; inhibition (RAW264.7 [5]): Active
COc1ccc([C@@H]2c3c(OC)cc(OC)cc3C(=O)[C@H]2c2cc(OC)cc(OC)c2)cc1 | 60.9% | < 3.70 | –
COc1ccc([C@@H]2c3c(OC)cc(OC)cc3/C(=C/c3ccc(Cl)cc3)[C@H]2c2cc(OC)cc(OC)c2)cc1 | 90.7% | < 3.70 | –
COc1ccc([C@@H]2c3c(OC)cc(OC)cc3C(C(O)c3ccc(C)cc3)[C@H]2c2cc(OC)cc(OC)c2)cc1 (stereo not given in full) | 63.5% | 4.58 | –
COc1ccc([C@@H]2c3c(OC)cc(OC)cc3C(C(O)c3ccccc3)[C@H]2c2cc(OC)cc(OC)c2)cc1 (stereo not given in full) | 75.4% | < 3.70 | –
COc1cc(OC)cc([C@@H]2C(=O)c3cc(OC)cc(OC)c3[C@H]2c2ccccc2)c1 | 66% | 4.57 | –
COc1ccc([C@@H]2c3c(OC)cc(OC)cc3/C(=C/c3ccc(F)cc3)[C@H]2c2cc(OC)cc(OC)c2)cc1 | 95.9% | < 3.70 | –

Structure (SMILES) | NO production % at 10 µM (RAW264.7 [1]) | pIC50 (RAW264.7 [2]) | other results
COc1ccc([C@@H]2c3c(OC)cc(OC)cc3/C(=C/c3ccc(C)cc3)[C@H]2c2cc(OC)cc(OC)c2)cc1 | 99.2% | < 3.70 | –
COc1ccc(C(O)C2c3cc(OC)cc(OC)c3[C@@H](c3ccc(OC)cc3)[C@@H]2c2cc(OC)cc(OC)c2)cc1 (stereo not given in full) | 77% | < 3.70 | –
COc1ccc(/C=C2/c3cc(OC)cc(OC)c3[C@@H](c3ccc(OC)cc3)[C@@H]2c2cc(OC)cc(OC)c2)cc1 | 56.1% | 5.20 | –
Oc1ccc(/C=C2/c3cc(O)cc(O)c3[C@@H](c3ccc(O)cc3)[C@@H]2c2cc(O)cc(O)c2)cc1 | 70% | – | IC50 (RAW264.7 [2]): Not Active
Oc1c2ccccc2c2c3c(cccc13)N=N2 | – | – | inhibition (RAW264.7 [3]): Active; inhibition (RAW264.7 [4]): Active; inhibition (RAW264.7 [5]): Active
COc1cc(OC)cc([C@@H]2C(C(O)c3ccccc3)c3cc(OC)cc(OC)c3[C@H]2c2ccccc2)c1 (stereo not given in full) | 59.5% | 4.67 | –
COc1ccc([C@@H]2c3c(OC)cc(OC)cc3[C@H]3[C@H](c4ccc(OC)cc4)c4c(OC)cc(OC)cc4[C@@H]23)cc1 | 80.2% | < 3.70 | –
COc1ccc([C@@H]2c3c(OC)cc(OC)cc3C(SCc3ccc(F)cc3)[C@H]2c2cc(OC)cc(OC)c2)cc1 (stereo not given in full) | 92.5% | < 3.70 | –
COc1ccc([C@@H]2c3c(OC)cc(OC)cc3/C(=C/c3ccccc3)[C@H]2c2cc(OC)cc(OC)c2)cc1 | 88.2% | < 3.70 | –
COc1ccc([C@@H]2c3c(OC)cc(OC)cc3C(C(O)c3ccc(F)cc3)[C@H]2c2cc(OC)cc(OC)c2)cc1 (stereo not given in full) | 81.4% | < 3.70 | –
COc1ccc([C@@H]2c3c(OC)cc(OC)cc3C(SCc3ccccc3)[C@H]2c2cc(OC)cc(OC)c2)cc1 (stereo not given in full) | 78.1% | < 3.70 | –
COc1cccc(-c2cc(=O)c3ccccc3o2)c1N | – | – | inhibition (RAW264.7 [3]): inactive; inhibition (RAW264.7 [4]): inactive; inhibition (RAW264.7 [5]): inactive
Oc1ccc([C@@H]2c3c(O)cc(O)cc3[C@H]3[C@H](c4ccc(O)cc4)c4c(O)cc(O)cc4[C@@H]23)cc1 (relative stereo) [PALLIDOL] | 89.3% | < 3.70 | –
COc1cc(OC)cc([C@@H]2C(O)c3cc(OC)cc(OC)c3[C@H]2c2ccc(F)cc2)c1 (stereo not given in full) | 54% | – | IC50 (RAW264.7 [2]): Not Active
COc1cc(OC)cc([C@@H]2/C(=C\c3ccccc3)c3cc(OC)cc(OC)c3[C@H]2c2ccccc2)c1 | 108% | < 3.70 | –
COc1ccc([C@@H]2c3c(OC)cc(OC)cc3C(O)[C@H]2c2cc(OC)cc(OC)c2)cc1 (stereo not given in full) | 58.3% | 5.10 | –
COc1cc(OC)cc([C@@H]2C(O)c3cc(OC)cc(OC)c3[C@H]2c2ccccc2)c1 (stereo not given in full) | 49.5% | 5.47 | inhibition (RAW264.7 [6]): Active; inhibition (RAW264.7 [7]): Dose-dependent effect; inhibition (RAW264.7 [2]): Dose-dependent effect; inhibition (RAW264.7 [8]): Active; inhibition [9]: Dose-dependent effect; inhibition (RAW264.7 [10]): Dose-dependent effect; inhibition (JNK1/JNK2 (Mus musculus)): Dose-dependent effect; Activity (RAW264.7 [11]): Non-toxic; inhibition (RAW264.7 [12]): Active
